# Measured values collected from several papers.
# Compare with care: the assays were run in different laboratories.
# MMP13: Collagenase 3 (MMP13, Homo sapiens, UniProt P45452)
# LNPEP: Leucyl-cystinyl aminopeptidase (LNPEP, Homo sapiens, UniProt Q9UIQ6)
# Cruzipain: Cruzipain (Trypanosoma cruzi, UniProt P25779)
# Kcna3: Potassium voltage-gated channel subfamily A member 3 (Kcna3, Mus musculus, UniProt P16390)
# JAK1: Tyrosine-protein kinase JAK1 (JAK1, Homo sapiens, UniProt P23458)
# SLCO1B1: Solute carrier organic anion transporter family member 1B1 (SLCO1B1, Homo sapiens, UniProt Q9Y6L6)
Structure (SMILES),target,test,test system,setting,IC50 [nM]
Cn1nc(C(=O)NCc2ccc(C(=O)O)cc2)cc1-c1ccc2[nH]c(-c3cncnc3)cc2c1,MMP13,"enzyme activity, inhibitor, FRET",,,6.8
CCOCc1nc(O)c(-c2nnc(Cc3ccc(Cl)cn3)o2)c(O)c1-c1c(OC)cccc1OC,"5-hydroxytryptamine receptor 4 (HTR4, Homo sapiens, UniProt Q13639)","ligand displacement, radioligand",,,> 30000
CC/C=C\C/C=C\C/C=C\C/C=C\C/C=C\CCCC(=O)O,"Polynucleotide kinase (pseT, Enterobacteria phage T4, UniProt P06855)","enzyme activity, inhibitor",,,> 100000
CCCC[C@H](NC(=O)[C@H](C)c1c(C)[nH]c2ccc(O)cc12)c1ncc(-c2cc3ccccc3nc2OC)[nH]1,"Histone deacetylase 11 (HDAC11, Homo sapiens, UniProt Q96DB2)","enzyme activity, inhibitor",,,100
Cc1ccc(S(=O)(=O)Nc2cccc(-c3nnn[nH]3)c2)cc1C(F)(F)F,LNPEP,"enzyme activity, inhibitor, fluorescence",,,2300
O=C(COc1ccccc1Br)NCCc1nc2ccccc2[nH]1,Cruzipain,"enzyme activity, inhibitor",,,400
CCOc1ccc2c(-c3cc(C)nc(Nc4cc(OC)cc(C(F)(F)F)c4)n3)cnn2n1,"Dual specificity protein kinase CLK2 (CLK2, Homo sapiens, UniProt P49760)","enzyme activity, inhibitor",,,> 10000
Cn1cc(-c2cc3cc(-c4cc(C(=O)NCc5ccc(C(=O)O)cc5)nn4C)ccc3[nH]2)cn1,MMP13,"enzyme activity, inhibitor, FRET",,,1.6
O=C(CNC(=O)c1ccccc1)OC(C(=O)Nc1cc(C(F)(F)F)ccc1Cl)c1ccccc1 (centres unmarked),Cruzipain,"enzyme activity, inhibitor",,,7000
CN(c1cccc(-c2nnn[nH]2)c1)S(=O)(=O)c1cc(Br)c(Cl)s1,LNPEP,"enzyme activity, inhibitor, fluorescence",,,11800
Nc1nc2ccc(OC(F)(F)F)cc2s1,Kcna3,"ion current, inhibitor, patch clamp",,,50000
Cc1noc(-c2cc3cc(-c4cc(C(=O)NCc5ccc(C(=O)O)cc5)nn4C)ccc3[nH]2)n1,MMP13,"enzyme activity, inhibitor, FRET",,,0.21
Cc1cc(N2CCc3c(c(C)nn3CC34CCC(NC(=O)[C@@H]5COCCN5)(CC3)CC4)C2)c2cnn(C)c2n1,"Toll-like receptor 7 (TLR7, Homo sapiens, UniProt Q9NYK1)","IL-6 release, inhibitor",,,0.7
CCC1CN(C(=O)NCC(F)(F)F)CC1NCc1ccc(C)nc1-c1cnc2[nH]ccc2c1 (centres unmarked),JAK1,"enzyme activity, inhibitor, ADP detection",,,500
O=c1ccc2c(OCCCCOc3cccc(O)c3)c3ccoc3cc2o1,Kcna3,"ion current, inhibitor, patch clamp",,,139
CCOc1ccc(C[C@@H](N)C(=O)N[C@@H](Cc2ccccc2)C(=O)NC2CCN(C(=N)N)CC2)cc1,"Coagulation factor XII, trypsin-like site (F12, Homo sapiens, UniProt P00748)","enzyme activity, inhibitor, fluorescence",,,> 10000
CCOC(=O)Nc1ccc2c(c1)N(C(=O)CCN1CCOCC1)c1ccccc1S2,SLCO1B1,"transporter uptake, inhibitor, fluorescence",CHO,"30 min, pH 7.4",8100
Cc1cc(S(=O)(=O)Nc2cccc(-c3nnn[nH]3)c2)ccc1C(F)(F)F,LNPEP,"enzyme activity, inhibitor, fluorescence",,,2300
C=CCOc1cccc2c1-c1c(c3c(n1C(C)C)CCCC3=O)C2=O,"Casein kinase II subunit alpha' (CSNK2A2, Homo sapiens, UniProt P19784, C336S)","enzyme activity, inhibitor",,,273
CC(C)C[C@H](NC(=O)[C@H]1O[C@@H]1C(=O)O)C(=O)NCCCCN=C(N)N,"Papain (Carica papaya, UniProt P00784)","enzyme activity, inhibitor",,,0.15
Oc1c2ccccc2c2c3c(cccc13)N=N2,JAK1,"enzyme activity, inhibitor",,,974
Cc1ncsc1-c1ccc(CNC(=O)[C@@H]2C[C@H](O)CN2C(=O)[C@@H](NC(=O)C2(F)CC2)C(C)(C)C)c(OCCc2ccc(CN3CCN(c4cc(-c5ccccc5O)nnc4N)CC3)cc2)c1,"Protein polybromo-1, bromodomain (PBRM1, Homo sapiens, UniProt Q86U86)","cell-free assay, TR-FRET",,,1100
CCOc1cc(CC(=O)N[C@@H](CC(C)C)c2ccccc2N2CCCCC2)ccc1C(=O)O,SLCO1B1,"transporter uptake, inhibitor, fluorescence",CHO,"30 min, pH 7.4",1100
